Data: ChEMBL document CHEMBL4251722, “Identification of Ingol and Rhamnofolane Diterpenoids from Euphorbia resinifera and Their Abilities to Induce Lysosomal Biosynthesis” (2018)
The source made the active and inactive calls. The calls are words filed in the database; no cut-off is given here.

Tests used:
HeLa [1] = assay: Up regulation of cathepsin A mRNA expression in human HeLa cells at 40 uM after 3 hrs by TRIzol dye based qRT-PCR analysis; format: functional, cell-based
HeLa [2] = assay: Induction of lysosomal biosynthesis in human HeLa cells assessed as increase in staining intensity after 3 hrs by LysoTracker Red DND-99 staining based assay; format: functional, cell-based
Summary of the method: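 HeLa cells exposed 3 h to 10, 20, 40 and 60 μM test agent, then stained with LysoTracker Red. Lysosome induction is read as fold of LysoTracker Red signal over the DMSO negative control, with HEP-14 as positive control. Three independent experiments.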

HeLa [3] = assay: Induction of lysosomal biosynthesis in human HeLa cells assessed as increase in staining intensity at 40 uM by LysoTracker Red DND-99 staining based assay; format: functional, cell-based; conditions: TDE = time-dependent effect
Summary of the method: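 Time course in HeLa cells at 40 μM over five treatment intervals, followed by LysoTracker Red staining. Output is fold induction of staining versus DMSO control. n = 3 independent experiments.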

HeLa [4] = assay: Induction of lysosomal biosynthesis in human HeLa cells assessed as increase in staining intensity at 40 uM after 3 hrs by LysoTracker Red DND-99 staining based assay relative to control; format: functional
Summary of the method: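 HeLa cells given 40 μM for 3 h, then LysoTracker Red staining. Signal intensity is quantified as fold induction relative to DMSO-treated cells. HEP-14 at 40 μM is the positive control. Independent triplicates.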

HeLa [5] = assay: Up regulation of cathepsin B mRNA expression in human HeLa cells at 40 uM after 3 hrs by TRIzol dye based qRT-PCR analysis; format: functional, cell-based
HeLa [6] = assay: Up regulation of LAMP1 mRNA expression in human HeLa cells at 40 uM after 3 hrs by TRIzol dye based qRT-PCR analysis; format: functional, cell-based
HeLa [7] = assay: Up regulation of ATP6V0E1 mRNA expression in human HeLa cells at 40 uM after 3 hrs by TRIzol dye based qRT-PCR analysis; format: functional, cell-based

SMILES | Activity (HeLa [1]) | Activity (HeLa [2]) | Activity (HeLa [3]) | Activity (HeLa [4]) | Activity (HeLa [5]) | Activity (HeLa [6]) | Activity (HeLa [7])
COc1ccc([C@H](O)C(=O)O[C@@H]2/C(C)=C/[C@@]34O[C@@]3(C[C@H](C)[C@@H]4OC(C)=O)C(=O)[C@H](C)[C@H](OC(C)=O)[C@@H]3[C@H]([C@@H]2OC(C)=O)C3(C)C)cc1 | Active | Dose-dependent effect | Tde | 155.9% | Active | Active | Active
COc1ccc([C@H](O)C(=O)O[C@@H]2/C(C)=C/[C@@]34O[C@@]3(C[C@@](C)(O)[C@@H]4OC(C)=O)C(=O)[C@H](C)[C@H](OC(C)=O)[C@@H]3[C@H]([C@@H]2OC(C)=O)C3(C)C)cc1 | Active | Dose-dependent effect | Tde | 143.5% | Active | Active | Active
COc1ccc(CC(=O)O[C@@H]2/C(C)=C/[C@@]34O[C@@]3(C[C@H](C)[C@@H]4OC(C)=O)C(=O)[C@H](C)[C@H](OC(C)=O)[C@@H]3[C@H]([C@@H]2OC(C)=O)C3(C)C)cc1 | Active | Dose-dependent effect | Tde | 140.7% | Active | Active | Active
